Assay results of several laboratories.
Compare with care: the assays were run in different laboratories.
Route: oral

SMILES | system | conditions | Tmax
Cn1cc(-c2ccc(S(=O)(=O)[C@@H]3C[C@@H](C(=O)NC4(C#N)CC4)N(C(=O)C4(C(F)(F)F)CC4)C3)c(C(F)(F)F)c2)cn1 | human, plasma | 600 mg, single dose, fasted, healthy volunteers | 3.5 h
COc1ccc([C@@H]2CN(C(=O)[C@@H](O)CO)C[C@@]2(C)[C@@H](C)O)cc1OC1CN(c2ccc(C)cn2)C1 | human, plasma | 40 mg, single dose, healthy volunteers | 3.88 h
C=CC(=O)N(C)CCOc1c(N)ncnc1-c1cc(F)cc(NC(=O)c2ccc(C3CC3)cc2F)c1C | human, blood | 60 mg, single dose, healthy volunteers | 1.01 h
C[C@@H](Nc1cc(F)cc(F)c1)c1cc(C(=O)N(C)C)cc2c(=O)cc(N3CCOCC3)oc12 | human, plasma | 360 mg, single dose, patients | 1.53 h
CS(=O)(=O)CCC#N | human, plasma | 300 mg, multiple doses, once daily | 1 h
CC(C)n1cc(C#N)c2cc(-n3cc(C(=O)O)cn3)ccc21 | human, plasma | 25 mg, single dose, fasted, healthy volunteers | 2.3 h
CC(C)(O)c1ccccc1-c1ccc2[nH]c(/C=C/c3ccc(C(F)(F)F)cc3)nc2c1 | male human, plasma | 50 mg, single dose, fasted | 2.9 h
CCc1nc2c(C)cc(N3CCN(CC(=O)N4CC(O)C4)CC3)cn2c1N(C)c1nc(-c2ccc(F)cc2)c(C#N)s1 | human, plasma | 600 mg, single dose, fasted, healthy volunteers | 1.8 h
CC(C)(Sc1ccncc1-c1ccc(C#N)c2ccccc12)C(=O)O | male human, plasma | 20 mg, single dose, fed, healthy volunteers | 1.25 h
